Source: ChEMBL document CHEMBL1944580, “Synthesis of novel sulfonamide-1,2,4-triazoles, 1,3,4-thiadiazoles and 1,3,4-oxadiazoles, as potential antibacterial and antifungal agents. Biological evaluation and conformational analysis studies” (2012)
In brackets after ≈: the same amount, converted by molar mass.

Key:
[1] = tested on: Salmonella typhimurium; test: Antibacterial activity against Salmonella Typhimurium ATCC 13311 after 24 hrs by micro dilution method; format: functional, Salmonella enterica subsp. enterica serovar Typhimurium; settings: Salmonella enterica, ATCC 13311, 24 h
Outline: (§1)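 Microdilution MIC in 96-well plates. Bacterial suspensions adjusted in sterile saline to 1.0 × 10^5 CFU/ml, giving 1.0 × 10^4 cfu per well in LB broth. Compounds tested at up to 1 mg/ml. Plates incubated 24 h. MIC taken as the lowest concentration with no visible growth under a binocular microscope. OD at 655 nm was also read against a blank and the positive control. Streptomycin and ampicillin were the positive controls.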

[2] = tested on: Talaromyces funiculosus; test: Antifungal activity against Penicillium funiculosum ATCC 36839 after 72 hrs by serial dilution method; format: functional; settings: ATCC 36839, 72 h
Outline: (§2)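 Modified microdilution MIC. Spores were washed from malt agar cultures with sterile 0.85% saline containing 0.1% Tween 80 and adjusted to about 1.0 × 10^5 per 100 µl well in malt broth. Compounds were dissolved in DMSO (1 mg/ml). Plates incubated 72 h at 28 °C. MIC is the lowest concentration with no visible growth under a binocular microscope. Bifonazole and ketoconazole were the references.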

[3] = tested on: Listeria monocytogenes; test: Antibacterial activity against Listeria monocytogenes NCTC 7973 treated for 24 hrs followed by sub-cultivated for 72 hrs by micro dilution method; format: functional
Outline: (§3)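 2 µl from each well was serially subcultured into 100 µl fresh broth per well and incubated a further 72 h. MBC is the lowest concentration with no visible growth, taken as 99.5% killing of the original inoculum. Streptomycin and ampicillin were the positive controls.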

[4] = tested on: Enterobacter cloacae; test: Antibacterial activity against Enterobacter cloacae human isolate after 24 hrs by micro dilution method; format: functional; outline: as §1
[5] = tested on: Talaromyces funiculosus; test: Antifungal activity against Penicillium funiculosum ATCC 36839 treated for 72 hrs followed by sub-cultivated for 5 days by serial dilution method; format: functional
Outline: (§4)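 MFC obtained after the 72 h, 28 °C malt-broth microdilution (spore inoculum about 1.0 × 10^5 per well, compounds from 1 mg/ml DMSO). 2 µl was serially subcultured into 100 µl broth per well and incubated a further 5 days at 28 °C. MFC is the lowest concentration with no visible growth, taken as 99.5% killing of the original inoculum.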

[6] = tested on: Micrococcus flavus; test: Antibacterial activity against Micrococcus flavus ATCC 10240 after 24 hrs by micro dilution method; format: functional; settings: ATCC 10240, 24 h; outline: as §1
[7] = tested on: Penicillium ochrochloron; test: Antifungal activity against Penicillium ochrochloron ATCC 9112 treated for 72 hrs followed by sub-cultivated for 5 days by serial dilution method; format: functional; outline: as §4
[8] = tested on: Salmonella typhimurium; test: Antibacterial activity against Salmonella Typhimurium ATCC 13311 treated for 24 hrs followed by sub-cultivated for 72 hrs by micro dilution method; format: functional, Salmonella enterica subsp. enterica serovar Typhimurium; settings: Salmonella enterica; outline: as §3
[9] = tested on: Trichoderma viride; test: Antifungal activity against Trichoderma viride IAM 5061 treated for 72 hrs followed by sub-cultivated for 5 days by serial dilution method; format: functional; outline: as §4
[10] = tested on: Penicillium ochrochloron; test: Antifungal activity against Penicillium ochrochloron ATCC 9112 after 72 hrs by serial dilution method; format: functional; settings: ATCC 9112, 72 h; outline: as §2
[11] = tested on: Aspergillus niger; test: Antifungal activity against Aspergillus niger ATCC 6275 after 72 hrs by serial dilution method; format: functional; settings: ATCC 6275, 72 h; outline: as §2
[12] = tested on: Staphylococcus aureus; test: Antibacterial activity against Staphylococcus aureus ATCC 6538 after 24 hrs by micro dilution method; format: functional; settings: ATCC 6538, 24 h; outline: as §1
[13] = tested on: Bacillus cereus; test: Antibacterial activity against Bacillus cereus clinical isolate after 24 hrs by micro dilution method; format: functional; outline: as §1
[14] = tested on: Aspergillus flavus; test: Antifungal activity against Aspergillus flavus ATCC 9643 treated for 72 hrs followed by sub-cultivated for 5 days by serial dilution method; format: functional; outline: as §4
[15] = tested on: Micrococcus flavus; test: Antibacterial activity against Micrococcus flavus ATCC 10240 treated for 24 hrs followed by sub-cultivated for 72 hrs by micro dilution method; format: functional; outline: as §3
[16] = tested on: Aspergillus fumigatus; test: Antifungal activity against Aspergillus fumigatus human isolate after 72 hrs by serial dilution method; format: functional; outline: as §2
[17] = tested on: Aspergillus fumigatus; test: Antifungal activity against Aspergillus fumigatus human isolate treated for 72 hrs followed by sub-cultivated for 5 days by serial dilution method; format: functional; outline: as §4
[18] = tested on: Aspergillus versicolor; test: Antifungal activity against Aspergillus versicolor ATCC 11730 treated for 72 hrs followed by sub-cultivated for 5 days by serial dilution method; format: functional; outline: as §4
[19] = tested on: Enterobacter cloacae; test: Antibacterial activity against Enterobacter cloacae human isolate treated for 24 hrs followed by sub-cultivated for 72 hrs by micro dilution method; format: functional; outline: as §3
[20] = tested on: Fulvia fulva; test: Antifungal activity against Fulvia fulva treated for 72 hrs followed by sub-cultivated for 5 days by serial dilution method; format: functional; outline: as §4
[21] = tested on: Aspergillus niger; test: Antifungal activity against Aspergillus niger ATCC 6275 treated for 72 hrs followed by sub-cultivated for 5 days by serial dilution method; format: functional; outline: as §4
[22] = tested on: Trichoderma viride; test: Antifungal activity against Trichoderma viride IAM 5061 after 72 hrs by serial dilution method; format: functional; settings: IAM 5061, 72 h; outline: as §2
[23] = tested on: Pseudomonas aeruginosa; test: Antibacterial activity against Pseudomonas aeruginosa ATCC 27853 treated for 24 hrs followed by sub-cultivated for 72 hrs by micro dilution method; format: functional; outline: as §3
[24] = tested on: Aspergillus flavus; test: Antifungal activity against Aspergillus flavus ATCC 9643 after 72 hrs by serial dilution method; format: functional; settings: ATCC 9643, 72 h; outline: as §2
[25] = tested on: Pseudomonas aeruginosa; test: Antibacterial activity against Pseudomonas aeruginosa ATCC 27853 after 24 hrs by micro dilution method; format: functional; settings: ATCC 27853, 24 h; outline: as §1
[26] = tested on: Escherichia coli; test: Antibacterial activity against Escherichia coli ATCC 35210 treated for 24 hrs followed by sub-cultivated for 72 hrs by micro dilution method; format: functional; outline: as §3
[27] = tested on: Listeria monocytogenes; test: Antibacterial activity against Listeria monocytogenes NCTC 7973 after 24 hrs by micro dilution method; format: functional; settings: NCTC 7973, 24 h; outline: as §1
[28] = tested on: Staphylococcus aureus; test: Antibacterial activity against Staphylococcus aureus ATCC 6538 treated for 24 hrs followed by sub-cultivated for 72 hrs by micro dilution method; format: functional; outline: as §3
[29] = tested on: Aspergillus versicolor; test: Antifungal activity against Aspergillus versicolor ATCC 11730 after 72 hrs by serial dilution method; format: functional; settings: ATCC 11730, 72 h; outline: as §2
[30] = tested on: Bacillus cereus; test: Antibacterial activity against Bacillus cereus clinical isolate treated for 24 hrs followed by sub-cultivated for 72 hrs by micro dilution method; format: functional; outline: as §3
[31] = tested on: Fulvia fulva; test: Antifungal activity against Fulvia fulva after 72 hrs by serial dilution method; format: functional; outline: as §2
[32] = tested on: Escherichia coli; test: Antibacterial activity against Escherichia coli ATCC 35210 after 24 hrs by micro dilution method; format: functional; settings: ATCC 35210, 24 h; outline: as §1

| SMILES | MIC [1] [µM] | MIC [2] [µM] | MBC [3] [µM] | MIC [4] [µM] | MFC [5] [µM] | MIC [6] [µM] | MFC [7] [µM] | MBC [8] [µM] | MFC [9] [µM] | MIC [10] [µM] | MIC [11] [µM] | MIC [12] [µM] | MIC [13] [µM] | MFC [14] [µM] | MBC [15] [µM] | MIC [16] [µM] | MFC [17] [µM] | MFC [18] [µM] | MBC [19] [µM] | MFC [20] [µM] | also measured |
| --- | --- | --- | --- | --- | --- | --- | --- | --- | --- | --- | --- | --- | --- | --- | --- | --- | --- | --- | --- | --- | --- |
| CNc1nnc(Cc2cc(OC)c(OC)cc2S(=O)(=O)N(C)C)s1 | 270 (≈ 101 µg/mL) | 140 (≈ 52.1 µg/mL) | 540 (≈ 201 µg/mL) | 270 (≈ 101 µg/mL) | 270 (≈ 101 µg/mL) | 270 (≈ 101 µg/mL) | 270 (≈ 101 µg/mL) | 270 (≈ 101 µg/mL) | 130 (≈ 48.4 µg/mL) | 140 (≈ 52.1 µg/mL) | 70 (≈ 26.1 µg/mL) | 270 (≈ 101 µg/mL) | 270 (≈ 101 µg/mL) | 270 (≈ 101 µg/mL) | 540 (≈ 201 µg/mL) | 140 (≈ 52.1 µg/mL) | 270 (≈ 101 µg/mL) | 540 (≈ 201 µg/mL) | 270 (≈ 101 µg/mL) | 70 (≈ 26.1 µg/mL) | MFC [21]: 140 µM (≈ 52.1 µg/mL); MIC [22]: 70 µM (≈ 26.1 µg/mL); MBC [23]: 270 µM (≈ 101 µg/mL); MIC [24]: 140 µM (≈ 52.1 µg/mL); MIC [25]: 270 µM (≈ 101 µg/mL); MBC [26]: 270 µM (≈ 101 µg/mL); MIC [27]: 270 µM (≈ 101 µg/mL); MBC [28]: 540 µM (≈ 201 µg/mL); MIC [29]: 270 µM (≈ 101 µg/mL); MBC [30]: 270 µM (≈ 101 µg/mL); MIC [31]: 70 µM (≈ 26.1 µg/mL); MIC [32]: 270 µM (≈ 101 µg/mL) |
| CCNc1nnc(Cc2cc(OC)c(OC)cc2S(=O)(=O)N(C)C)s1 | 260 (≈ 100 µg/mL) | 130 (≈ 50.2 µg/mL) | 520 (≈ 201 µg/mL) | 520 (≈ 201 µg/mL) | 260 (≈ 100 µg/mL) | 260 (≈ 100 µg/mL) | 260 (≈ 100 µg/mL) | 260 (≈ 100 µg/mL) | 130 (≈ 50.2 µg/mL) | 130 (≈ 50.2 µg/mL) | 130 (≈ 50.2 µg/mL) | 520 (≈ 201 µg/mL) | 260 (≈ 100 µg/mL) | 260 (≈ 100 µg/mL) | 520 (≈ 201 µg/mL) | 130 (≈ 50.2 µg/mL) | 260 (≈ 100 µg/mL) | 520 (≈ 201 µg/mL) | 520 (≈ 201 µg/mL) | 70 (≈ 27.1 µg/mL) | MFC [21]: 260 µM (≈ 100 µg/mL); MIC [22]: 70 µM (≈ 27.1 µg/mL); MBC [23]: 260 µM (≈ 100 µg/mL); MIC [24]: 130 µM (≈ 50.2 µg/mL); MIC [25]: 260 µM (≈ 100 µg/mL); MBC [26]: 260 µM (≈ 100 µg/mL); MIC [27]: 520 µM (≈ 201 µg/mL); MBC [28]: 520 µM (≈ 201 µg/mL); MIC [29]: 260 µM (≈ 100 µg/mL); MBC [30]: 260 µM (≈ 100 µg/mL); MIC [31]: 70 µM (≈ 27.1 µg/mL); MIC [32]: 260 µM (≈ 100 µg/mL) |
